Source: PubChem BioAssay
AF4-AF9 inh = inhibitors of human MLL-AF4/AF9 interaction; P42568; AlphaScreen, biotin-AF4 peptide binding to FLAG-AF9; inhibition, % at 10 µM; 350,000 tested, 0.47% active;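 active = every replicate reaching a set inhibition limit, whatever the replicate mean, cut at about 25% in these data; inconclusive = mean inhibition reaches that limit but some replicates miss it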;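 also: 0% = plate neutral control median and 100% = total signal loss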
RAD52 inh = RAD52 (human) annealing inhibition. 360,000 tested, 0.46% active. AID 651710. recombinant RAD52 DNA annealing, FRET fluorescence. inhibition, % at 18.7 µM;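 active = every replicate showing at least 50% inhibition; inconclusive = mean inhibition at least 50% but not in every replicate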
GSIS activator = primary screen for activators of insulin secretion dependent on glucose, INS-1E cells, GLuc reporter luminescence; INS-1E GLuc reporter insulin secretion, 2-3 h; activation, % at 16.6 µM; 370,000 tested, 0.61% active; AID 743287;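 active = lowest replicate activation of at least 40%, so every replicate reaches that level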;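 also: 0% = median of neutral control wells and 100% = median of IBMX positive control wells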
Ecoli rRNA inh = selective bacterial rRNA inhibition in E. coli | E. coli WT GFP vs humanized-ribosome RFP mutants, fluorescence, 24 h; hits give low values; DMSO median 0, no signal -100 | GFP signal change (wild-type ribosome), % (no concentration beside the values) | 350,000 tested, 1.6% active | AID 720706;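 active = significant combined selectivity score with lowered wild-type GFP, culture density cut under 30%, mutant RFP and density less affected; inactive = any of these conditions unmet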
E-selectin induc = E-selectin induction on HUVECs; HUVEC E-selectin immunofluorescence imaging; normalized: neutral wells 0, TNF-alpha wells 100; AID 686992; activation, % at 7.58 µM; 260,000 tested, 0.37% active; P16581;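 active = mean E-selectin-positive cell signal at least 10% of the positive control, reached in at least 60% of replicates, without over 20% cell loss; inconclusive = no rule given, readout overlaps actives, possibly toxicity-flagged; inactive = the rest, including those meeting only one limit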
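Test system – human umbilical vein endothelial cells (HUVEC), E-selectin induction · Input – 3,000 HUVEC seeded per well · Buffer or medium – EGM-2, gelatin · Compound dosing – single-point compound dose · Detection – immunofluorescence imaging · Measure – percent E-selectin-positive cells · Controls – TNF-alpha high, DMSO low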
RAD54 inh = blocks human RAD54 Holliday junction branch migration; Q92698; FAM/BHQ fluorescence; inhibition, % at 10.4 µM; 360,000 tested, 0.14% active; AID 602329;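 active = mean normalized replicate activity at least 40 and at least half of replicates scoring 40 or more; inconclusive = only one of the two criteria met; inactive = mean below 40 and under half of replicates reaching 40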;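 also: 0% = median of neutral control wells and 100% = median of positive control wells; inhibitors cause a drop in the FAM fluorescence signal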
Target sequence (Q92698 whole entry, looked up): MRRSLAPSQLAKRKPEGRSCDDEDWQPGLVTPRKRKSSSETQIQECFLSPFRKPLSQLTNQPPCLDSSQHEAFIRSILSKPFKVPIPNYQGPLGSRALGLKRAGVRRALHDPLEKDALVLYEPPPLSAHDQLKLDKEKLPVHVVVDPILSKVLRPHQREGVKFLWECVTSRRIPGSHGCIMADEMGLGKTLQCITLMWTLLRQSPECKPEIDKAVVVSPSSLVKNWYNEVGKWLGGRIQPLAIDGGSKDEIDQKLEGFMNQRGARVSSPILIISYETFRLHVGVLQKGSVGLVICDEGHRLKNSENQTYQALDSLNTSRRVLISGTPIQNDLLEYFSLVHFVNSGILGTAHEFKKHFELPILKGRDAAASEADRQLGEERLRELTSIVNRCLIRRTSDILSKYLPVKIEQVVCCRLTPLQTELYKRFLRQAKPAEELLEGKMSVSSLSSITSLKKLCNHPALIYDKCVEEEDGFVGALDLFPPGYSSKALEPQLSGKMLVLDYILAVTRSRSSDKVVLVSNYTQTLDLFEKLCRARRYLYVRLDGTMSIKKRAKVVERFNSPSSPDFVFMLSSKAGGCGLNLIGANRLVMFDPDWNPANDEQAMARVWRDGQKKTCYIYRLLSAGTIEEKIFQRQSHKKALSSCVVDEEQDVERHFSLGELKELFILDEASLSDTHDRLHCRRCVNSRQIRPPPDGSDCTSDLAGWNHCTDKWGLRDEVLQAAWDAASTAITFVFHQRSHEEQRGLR
* hit, by the source's call; ? = inconclusive; . = no result given; ! = not confirmed by another sample. Most compounds without a hit are left out; they make up all but 2.6% or so of the library.

SMILES	AF4-AF9 inh	RAD52 inh	GSIS activator	Ecoli rRNA inh	E-selectin induc	RAD54 inh
CC(C)C#Cc1cnc2c(c1)C(=O)N([C@@H](C)CO)C[C@@H](C)[C@@H](CN(C)C(=O)Cc1ccncc1)O2	2	6	-3	1	0	3
CCOC(=O)Cc1csc(NC(=O)Nc2cccc(OC)c2)n1	0	-7	-13	-29*	.	5
CCOC(=O)N1CCN(c2nc(SC)nc3sc4c(c23)CC(C)(C)OC4)CC1	.	.	.	.	.	-1
CC(C)Oc1cc(C(=O)N2CCC(N3CCCCC3)CC2)ccc1Nc1nnc(Cl)c(Nc2ccccc2S(C)(=O)=O)n1	.	.	.	.	.	23
COc1ccc(NS(=O)(=O)c2ccc(NC(=O)c3ccccc3Br)cc2)nn1	-1	-19	0	-26*	2	-15
COC(=O)c1sc(=S)n(Cc2ccccc2)c1C	0	-10	1	-24*	.	-9
CN1C(=O)c2cc(NC(=O)c3cscn3)ccc2OC[C@H]2O[C@@H](CC(=O)N3CCOCC3)CC[C@H]21	-2	0	39	0	0	1
CCOc1ccc(C(=O)OCC(=O)Nc2ccc3c(c2)OCCO3)cc1OC	-3	-3	9	1	-2	2
CCOc1ccc(CCNC(=O)CCC(=O)c2cccs2)cc1OCC	1	-7	95*	3	0	7
C[C@H](CO)N1C[C@H](C)[C@@H](CN(C)C(=O)Nc2ccc(F)cc2)OCCCC[C@H](C)Oc2ccc(NC(=O)CCCN(C)C)cc2C1=O	3	-15	8	2	0	1
CC(CN(C)Cc1ccccc1)OC(=O)c1ccccc1F (stereo unspecified)	.	.	49*	.	.	4
CCn1nnc(NC(=S)NC(=O)c2ccc(-c3cccc(Cl)c3)o2)n1	-1	-12	7	-21*	.	-3
CCCCNC(=O)CCC(=O)NNc1nc2ccccc2c2nc(-c3ccccc3)nn12	-4	-8	2	2	.	.
CCOC(=O)C1(CCOc2ccccc2)CCN(Cc2cccc3nonc23)CC1	26*	-18	-5	-27	2	5
O=C(c1ccco1)N1CCN(C(=O)C2CC2)CC1	-3	-3	10	2	37*	-2
O=C(COc1ccc2c3c(c(=O)oc2c1)CCC3)NC1CCN(Cc2ccccc2)CC1	-2	-4	-1	-29*	.	-8
COc1ccc(-c2nnc3sc(C(C)N4C(=O)c5ccccc5C4=O)nn23)cc1 (stereo unspecified)	4	-13	39	-45*	1	-3
Cc1nc2ccc(Cl)cc2c(-c2ccccc2)c1C(=O)N(C)C	4	13	25	-7	.	-21
C[C@H]1CN([C@@H](C)CO)C(=O)Cc2cc(NC(=O)CCCN(C)C)ccc2O[C@H]1CN(C)Cc1ccc(Oc2ccccc2)cc1	11	42	21	-4	0	14
CC(=O)c1ccc2c(c1)N(CCCN1CCC(CCO)CC1)c1ccccc1S2	6	2	-3	-15	-1	11
C[C@@H]1CN([C@@H](C)CO)C(=O)Cc2cc(NC(=O)Cc3ccccc3)ccc2O[C@H]1CN(C)C(=O)Nc1cccc2ccccc12	-1	16	-6	-2	338*	1
C[C@@H]1CN([C@H](C)CO)C(=O)Cc2cc(NC(=O)Nc3ccc(F)cc3)ccc2O[C@@H]1CN(C)S(=O)(=O)c1ccc(Cl)cc1	2	12	-10	1	35*	1
CCNc1nc(NCC)nc(Nn2cnnc2)n1	5	-1	56*	10	.	-5
Cc1cccn2c(=O)c3cc(C(=O)NCC4CCCO4)c(=N)n(CCN4CCOCC4)c3nc12 (stereo unspecified)	.	20	.	-3	.	42
CCN(Cc1ccccc1)c1ccc(/C=N/NS(=O)(=O)c2ccc(C)c([N+](=O)[O-])c2)cc1	-2	-63	.	-34*	0	.
SMILES	AF4-AF9 inh	RAD52 inh	GSIS activator	Ecoli rRNA inh	E-selectin induc	RAD54 inh
C[C@@H]1CN([C@H](C)CO)C(=O)c2cccc(NC(=O)Nc3ccc4c(c3)OCO4)c2O[C@@H]1CN(C)C(=O)Nc1ccc(C(F)(F)F)cc1	15	15	-35	-6	60*	5
CC(Sc1nc2ccccc2n1C)C(=O)Nc1ccc(N2CCOCC2)cc1 (stereo unspecified)	5	-3	13	-23*	.	.
C[C@@H]1CCCCO[C@@H](CN(C)Cc2ccc(C(F)(F)F)cc2)[C@H](C)CN([C@@H](C)CO)C(=O)c2cc(NC(=O)CCC(F)(F)F)ccc2O1	2	-55	-9	5	0	4
O=C(CCl)N(c1ccc(Cl)cc1)c1c[nH]c2ccccc12	.	-20	-18	-23*	.	-8
COc1ccccc1-c1ccc(C2[C@@H]3CN(S(=O)(=O)c4ccc(F)cc4)C[C@H]2N3)cc1 (stereo partly specified)	1	61*!	-4	-58	0	.
COc1ccccc1Nc1ncnc2c1c(C)c(C)n2CCCN(C)C	7	10	9	6	0	10
O=[N+]([O-])c1ccc(/C=N/n2c(-c3ccccc3)n[nH]c2=S)cc1	3	-3	43*	2	0	11
Cc1nc([N+](=O)[O-])c(C(=O)OCc2ccccc2)n1C	1	-24	6	3	.	3
CNC[C@H]1OCc2ccccc2-c2c(n(C)c3ccccc23)C(=O)N([C@@H](C)CO)C[C@@H]1C	.	.	7	3	.	.
CC1CCCC12NC(=O)NC2=O (stereo unspecified)	-1	-2	-2	7	0	.
C[C@H](CO)N1C[C@H](C)[C@@H](CN(C)Cc2ccc3c(c2)OCO3)Oc2ncc(/C=C/c3ccccc3)cc2C1=O	26*	16	-30	-2	0	13
O=C(CNc1ccc(Br)cc1)c1ccc(O)cc1	4	-9	-8	-45*	.	.
Cc1cccc(Nc2nc(-c3ccc(F)cc3)cs2)n1	-2	-16	-9	-18*	.	-1
C[C@@H]1CN([C@H](C)CO)C(=O)c2cc(C#CCc3ccccc3)cnc2O[C@H]1CN(C)Cc1cccnc1	4	-8	-3	1	-1	-12
Cc1ccc(S(=O)(=O)N[C@H]2CC[C@@H](CCn3cc(C4(O)CCCC4)nn3)O[C@@H]2CO)cc1	0	-9	2	-4	0	-1
Fc1cccc(Cl)c1-c1nnc2ccc3ccccc3n12	0	-3	6	-6	.	.
CCOC(=O)CSc1nc2c(sc3ccc([N+](=O)[O-])cc32)c(=O)n1Cc1ccco1	.	.	-22	.	0	-3
CCC(=O)N1N=C(c2c(O)n(C)c(=O)n(C)c2=O)CC1c1ccccc1 (stereo unspecified)	-1	-7	17	-46*	0	5
